What all share (assay type): functional
Test [1] has as its system Streptococcus pneumoniae. The test can be described thus: Antibacterial activity against penicillin intermediate-resistant Streptococcus pneumoniae isolate I1 by agar dilution method. The procedure, abridged: (§1)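 MIC determined by agar dilution on Mueller–Hinton agar against clinically isolated penicillin-intermediate-resistant S. pneumoniae.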
For test [2], the system named is Staphylococcus aureus. The test can be described thus: Antibacterial activity against methicillin-susceptible Staphylococcus aureus ATCC 29213 by agar dilution method. The procedure, abridged: (§2)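 MIC determined by agar dilution on Mueller–Hinton agar against reference strains.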
Background: Agar dilution tests growth on a series of plates holding different concentrations.

The test system of test [3] is Staphylococcus aureus. The test can be described thus: Antibacterial activity against methicillin-resistant Staphylococcus aureus 1 by agar dilution method. The procedure, abridged:
(§3)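 MIC determined by agar dilution on Mueller–Hinton agar against clinical strains of methicillin-resistant S. aureus.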

The subject of test [4] is Staphylococcus aureus. Nature of the test: Antibacterial activity against methicillin-resistant Staphylococcus aureus 2 by agar dilution method. A digest of the protocol: as §3
The test system of test [5] is Staphylococcus aureus. Nature of the test: Antibacterial activity against methicillin-resistant Staphylococcus aureus 3 by agar dilution method. A digest of the protocol: as §3
Test [6] has as its system Staphylococcus aureus. Nature of the test: Antibacterial activity against methicillin-susceptible Staphylococcus aureus isolate 1 by agar dilution method. The procedure, abridged:
(§4)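 MIC determined by agar dilution on Mueller–Hinton agar against clinically isolated methicillin-susceptible S. aureus.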

For test [7], the system named is Staphylococcus aureus. Nature of the test: Antibacterial activity against methicillin-susceptible Staphylococcus aureus isolate 2 by agar dilution method. The procedure, abridged:
as §4

Test [8] has as its system Staphylococcus aureus. Nature of the test: Antibacterial activity against methicillin-susceptible Staphylococcus aureus isolate 3 by agar dilution method. A digest of the protocol: as §4
Test [9] relates to Streptococcus pneumoniae. The test can be described thus: Antibacterial activity against Streptococcus pneumoniae ATCC 49619 by agar dilution method. The conditions noted are these: ATCC49619. The procedure, abridged:
as §2

In test [10] the test system is Streptococcus pneumoniae. The test can be described thus: Antibacterial activity against penicillin intermediate-resistant Streptococcus pneumoniae isolate I2 by agar dilution method. A digest of the protocol: as §1
In test [11] the test system is Streptococcus pneumoniae. Nature of the test: Antibacterial activity against penicillin intermediate-resistant Streptococcus pneumoniae isolate I3 by agar dilution method. A digest of the protocol: as §1
For test [12], the system named is Streptococcus pneumoniae. The test can be described thus: Antibacterial activity against penicillin-susceptible Streptococcus pneumoniae isolate S1 by agar dilution method. The procedure, abridged:
(§5)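 MIC measured by agar dilution on Mueller–Hinton agar. Strains were a reference culture and clinically isolated strains. The pneumococcal isolates were penicillin-susceptible clinical isolates.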

Test [13] deals with Streptococcus pneumoniae. The test can be described thus: Antibacterial activity against penicillin-susceptible Streptococcus pneumoniae isolate S2 by agar dilution method. A digest of the protocol: as §5
Test [14] deals with Streptococcus pyogenes. The test can be described thus: Antibacterial activity against Streptococcus pyogenes ATCC 8668 by agar dilution method. A digest of the protocol: as §5
Test [15] relates to Streptococcus pyogenes. Nature of the test: Antibacterial activity against Streptococcus pyogenes isolate 1 by agar dilution method. The procedure, abridged:
as §5

The subject of test [16] is Streptococcus pyogenes. Nature of the test: Antibacterial activity against Streptococcus pyogenes isolate 2 by agar dilution method. A digest of the protocol: as §5
Test [17] concerns Streptococcus pyogenes. The test can be described thus: Antibacterial activity against Streptococcus pyogenes isolate 3 by agar dilution method. A digest of the protocol:
as §5

Values after ≈ are worked out from the molar mass of the structure shown.

One may read the MIC as the lowest concentration that inhibits growth of the organism. A low value points to inhibition by little substance.

With `CC[C@H]1OC(=O)[C@H](C)C(=O)[C@H](C)[C@@H](O[C@@H]2O[C@H](C)C[C@H](N(C)C)[C@H]2O)[C@](C)(OC)C[C@@H](C)/C(=N\OC/C=C/c2cccc(OC)c2)[C@H](C)[C@@H](O)[C@]1(C)O`, the MIC stood at 64 µg/mL (≈ 85.5 µM) against Streptococcus pneumoniae [1]; 2 µg/mL (≈ 2.67 µM) against Staphylococcus aureus [2]; 128 µg/mL (≈ 171 µM) with Staphylococcus aureus [3]; 128 µg/mL (≈ 171 µM) with Staphylococcus aureus [4]; 2 µg/mL (≈ 2.67 µM) with Staphylococcus aureus [5]; 2 µg/mL (≈ 2.67 µM) against Staphylococcus aureus [6]. Further, the MIC against Staphylococcus aureus [7] is 2 µg/mL (≈ 2.67 µM); against Staphylococcus aureus [8] it was 2 µg/mL (≈ 2.67 µM); against Streptococcus pneumoniae [9], 1 µg/mL (≈ 1.34 µM); in the test with Streptococcus pneumoniae [10], 1 µg/mL (≈ 1.34 µM); in the test on Streptococcus pneumoniae [11] it was 64 µg/mL (≈ 85.5 µM); in the test with Streptococcus pneumoniae [12], 0.25 µg/mL (≈ 0.334 µM). The MIC with Streptococcus pneumoniae [13] was 0.25 µg/mL (≈ 0.334 µM); in the test with Streptococcus pyogenes [14], 1 µg/mL (≈ 1.34 µM); with Streptococcus pyogenes [15] it was 0.25 µg/mL (≈ 0.334 µM); in the test on Streptococcus pyogenes [16], 1 µg/mL (≈ 1.34 µM); in the test on Streptococcus pyogenes [17], 1 µg/mL (≈ 1.34 µM).
`CC[C@H]1OC(=O)[C@H](C)C(=O)[C@H](C)[C@@H](O[C@@H]2O[C@H](C)C[C@H](N(C)C)[C@H]2O)[C@](C)(OC)C[C@@H](C)/C(=N\OC/C=C/c2ccc(OC)c(OC)c2)[C@H](C)[C@@H](O)[C@]1(C)O`: the MIC is 32 µg/mL (≈ 41.1 µM) with Streptococcus pneumoniae [1]; 1 µg/mL (≈ 1.28 µM) against Staphylococcus aureus [2]; 128 µg/mL (≈ 164 µM) in the test on Staphylococcus aureus [3]; 128 µg/mL (≈ 164 µM) in the test with Staphylococcus aureus [4]; 1 µg/mL (≈ 1.28 µM) in the test on Staphylococcus aureus [5]; 0.5 µg/mL (≈ 0.642 µM) in the test with Staphylococcus aureus [6]. In addition, the MIC in the test with Staphylococcus aureus [7] was found to be 1 µg/mL (≈ 1.28 µM); with Staphylococcus aureus [8], 1 µg/mL (≈ 1.28 µM); with Streptococcus pneumoniae [9] it was 0.25 µg/mL (≈ 0.321 µM); with Streptococcus pneumoniae [10], 0.5 µg/mL (≈ 0.642 µM); in the test with Streptococcus pneumoniae [11], 0.5 µg/mL (≈ 0.642 µM); against Streptococcus pneumoniae [12] it was 0.06 µg/mL (≈ 0.077 µM). Besides, the MIC in the test on Streptococcus pneumoniae [13] was found to be 0.06 µg/mL (≈ 0.077 µM); with Streptococcus pyogenes [14], 0.25 µg/mL (≈ 0.321 µM); in the test with Streptococcus pyogenes [15], 0.06 µg/mL (≈ 0.077 µM); with Streptococcus pyogenes [16] it was 0.25 µg/mL (≈ 0.321 µM); in the test with Streptococcus pyogenes [17], 0.25 µg/mL (≈ 0.321 µM).
On to `CC[C@H]1OC(=O)[C@H](C)C(=O)[C@H](C)[C@@H](O[C@@H]2O[C@H](C)C[C@H](N(C)C)[C@H]2O)[C@](C)(OC)C[C@@H](C)/C(=N\OC/C=C/c2cccnc2)[C@H](C)[C@@H](O)[C@]1(C)O`, for which the MIC in the test with Streptococcus pneumoniae [1] worked out at 64 µg/mL (≈ 88.9 µM); against Staphylococcus aureus [2], 0.5 µg/mL (≈ 0.695 µM); in the test with Staphylococcus aureus [3], 128 µg/mL (≈ 178 µM); in the test with Staphylococcus aureus [4], 128 µg/mL (≈ 178 µM); in the test on Staphylococcus aureus [5], 0.5 µg/mL (≈ 0.695 µM); with Staphylococcus aureus [6] it was 0.25 µg/mL (≈ 0.347 µM). For the same molecule, the MIC came to 0.25 µg/mL (≈ 0.347 µM) against Staphylococcus aureus [7]; 0.25 µg/mL (≈ 0.347 µM) in the test with Staphylococcus aureus [8]; 0.125 µg/mL (≈ 0.174 µM) against Streptococcus pneumoniae [9]; 0.25 µg/mL (≈ 0.347 µM) in the test with Streptococcus pneumoniae [10]; 0.06 µg/mL (≈ 0.0833 µM) with Streptococcus pneumoniae [11]; 0.06 µg/mL (≈ 0.0833 µM) in the test on Streptococcus pneumoniae [12]. For the same molecule, the MIC in the test on Streptococcus pneumoniae [13] was 0.06 µg/mL (≈ 0.0833 µM); against Streptococcus pyogenes [14], 0.25 µg/mL (≈ 0.347 µM); against Streptococcus pyogenes [15], 0.06 µg/mL (≈ 0.0833 µM); in the test with Streptococcus pyogenes [16], 0.06 µg/mL (≈ 0.0833 µM); with Streptococcus pyogenes [17], 0.06 µg/mL (≈ 0.0833 µM).
Regarding `CC[C@H]1OC(=O)[C@H](C)C(=O)[C@H](C)[C@@H](O[C@@H]2O[C@H](C)C[C@H](N(C)C)[C@H]2O)[C@](C)(OC)C[C@@H](C)/C(=N\OC/C=C/c2cncc3ccccc23)[C@H](C)[C@@H](O)[C@]1(C)O`, the MIC was determined as 32 µg/mL (≈ 41.6 µM) against Streptococcus pneumoniae [1]; 1 µg/mL (≈ 1.3 µM) in the test on Staphylococcus aureus [2]; 128 µg/mL (≈ 166 µM) with Staphylococcus aureus [3]; 128 µg/mL (≈ 166 µM) in the test on Staphylococcus aureus [4]; 0.5 µg/mL (≈ 0.649 µM) against Staphylococcus aureus [5]; 1 µg/mL (≈ 1.3 µM) with Staphylococcus aureus [6]. For the same molecule, the MIC against Staphylococcus aureus [7] turned out to be 0.5 µg/mL (≈ 0.649 µM); against Staphylococcus aureus [8] it was 0.5 µg/mL (≈ 0.649 µM); in the test with Streptococcus pneumoniae [9] it was 0.25 µg/mL (≈ 0.325 µM); with Streptococcus pneumoniae [10] it was 0.5 µg/mL (≈ 0.649 µM); with Streptococcus pneumoniae [11], 1 µg/mL (≈ 1.3 µM); with Streptococcus pneumoniae [12] it was 0.25 µg/mL (≈ 0.325 µM). Besides, the MIC with Streptococcus pneumoniae [13] came out at 0.25 µg/mL (≈ 0.325 µM); against Streptococcus pyogenes [14] it was 0.25 µg/mL (≈ 0.325 µM); against Streptococcus pyogenes [15], 0.06 µg/mL (≈ 0.0779 µM); in the test on Streptococcus pyogenes [16], 0.25 µg/mL (≈ 0.325 µM); against Streptococcus pyogenes [17], 0.25 µg/mL (≈ 0.325 µM).
Regarding `CC[C@H]1OC(=O)[C@H](C)C(=O)[C@H](C)[C@@H](O[C@@H]2O[C@H](C)C[C@H](N(C)C)[C@H]2O)[C@](C)(OC)C[C@@H](C)/C(=N\OC/C=C/c2cncnc2)[C@H](C)[C@@H](O)[C@]1(C)O`, the MIC turned out to be 128 µg/mL (≈ 178 µM) in the test with Streptococcus pneumoniae [1]; 0.5 µg/mL (≈ 0.694 µM) with Staphylococcus aureus [2]; 128 µg/mL (≈ 178 µM) against Staphylococcus aureus [3]; 128 µg/mL (≈ 178 µM) against Staphylococcus aureus [4]; 0.5 µg/mL (≈ 0.694 µM) against Staphylococcus aureus [5]; 0.5 µg/mL (≈ 0.694 µM) against Staphylococcus aureus [6]. For the same molecule, the MIC is 0.5 µg/mL (≈ 0.694 µM) in the test with Staphylococcus aureus [7]; 0.5 µg/mL (≈ 0.694 µM) in the test on Staphylococcus aureus [8]; 0.25 µg/mL (≈ 0.347 µM) against Streptococcus pneumoniae [9]; 0.5 µg/mL (≈ 0.694 µM) in the test on Streptococcus pneumoniae [10]; 1 µg/mL (≈ 1.39 µM) in the test on Streptococcus pneumoniae [11]; 0.125 µg/mL (≈ 0.173 µM) in the test with Streptococcus pneumoniae [12]. In addition, the MIC in the test with Streptococcus pneumoniae [13] is 0.125 µg/mL (≈ 0.173 µM); against Streptococcus pyogenes [14], 0.25 µg/mL (≈ 0.347 µM); against Streptococcus pyogenes [15] it was 0.06 µg/mL (≈ 0.0832 µM); in the test on Streptococcus pyogenes [16], 0.25 µg/mL (≈ 0.347 µM); against Streptococcus pyogenes [17], 0.25 µg/mL (≈ 0.347 µM).

The record behind these values is ChEMBL document CHEMBL1156205, “Synthesis and antibacterial activity of new 9-O-arylpropenyloxime ketolides” (2010).
